# Screening results: PubChem, several laboratories
# GRIN3A LBD mod: modulators (binders) of human NR3A ligand-binding domain; Tm shift relative to glycine control, % at 25 µM; AID 1259313; NR3A LBD differential scanning fluorimetry, Tm shift; 0% = protein alone, 100% = glycine-bound protein; 340,000 compounds, 2.5% hits;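 active means melting temperature shift of at least 10% of the positive control shift, at one fixed dose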
# MPTP block: blocks calcium-induced mitochondrial swelling. isolated mouse mitochondria, Ca2+ swelling absorbance, 30 min. inhibition, % at 10 µM. 360,000 compounds, 1.4% hits. AID 602449;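 active means inhibition of 50% or more, scaled per plate between neutral and stimulator controls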
# ADAM10 inh: ADAM10 inhibition, QFRET primary screen; inhibition, % at 7 µM; 370,000 compounds, 0.62% hits; O14672; AID 720582; recombinant ADAM10, EDANS/DABCYL FRET peptide cleavage, 3 h;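 active means inhibition above a per-campaign cutoff equal to the mean of compounds falling between control-based bounds plus 3 SD, cut at about 20% in these data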
# Target sequence (O14672 214-748 limits assumed): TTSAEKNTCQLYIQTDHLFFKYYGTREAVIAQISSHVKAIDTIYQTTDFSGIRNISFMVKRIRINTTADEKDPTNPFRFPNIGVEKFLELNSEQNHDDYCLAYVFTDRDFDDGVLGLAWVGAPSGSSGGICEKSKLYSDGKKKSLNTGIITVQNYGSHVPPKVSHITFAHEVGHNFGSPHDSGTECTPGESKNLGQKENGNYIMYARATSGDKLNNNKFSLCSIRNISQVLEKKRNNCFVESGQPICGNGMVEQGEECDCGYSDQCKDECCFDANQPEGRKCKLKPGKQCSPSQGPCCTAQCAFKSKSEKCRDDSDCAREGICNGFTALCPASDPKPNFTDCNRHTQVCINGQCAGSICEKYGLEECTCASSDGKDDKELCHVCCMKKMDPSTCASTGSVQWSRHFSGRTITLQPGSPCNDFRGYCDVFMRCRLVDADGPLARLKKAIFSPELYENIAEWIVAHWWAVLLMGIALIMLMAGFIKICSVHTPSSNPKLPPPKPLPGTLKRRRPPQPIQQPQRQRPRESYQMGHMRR
# ADAM17 inh: ADAM17 inhibition, QFRET primary screen. recombinant ADAM17, EDANS/DABCYL FRET peptide cleavage. P78536. 370,000 compounds, 0.83% hits. inhibition, % at 6.95 µM;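 active means inhibition above the mean of compounds lying between control limits plus 3 SD, set per campaign, cut at about 8.5% in these data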
# MT1-MMP act inh: MT1-MMP (human) activation inhibition; 360,000 compounds, 0.061% hits; P50281; HT1080 RFP-PRO-GFP cells, GFP/RFP ratio fluorescence, overnight; percent of plate control window, DMSO zero; GFP/RFP ratio change, % at 20 µM;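 active means GFP/RFP ratio change of at least 30% with cell ATP level not reduced by more than half and red fluorescence within 50% of control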
#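 Material – HT1080 RFP-PRO-GFP cells · Control set – DMSO wells and RFP-L50D-GFP cells · Incubation – overnight cell settling, then overnight compound exposure, 37 °C, 5% CO2 · Compound dosing – single-point 20 µM compound, 1% DMSO · Read-out – GFP/RFP fluorescence ratio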
# SKN-1 block: inhibitors of C. elegans SKN-1; C. elegans VP596 Pgst-4::GFP/RFP ratio, acrylamide-induced, 24 h; inhibition, % at 21.8 µM; 360,000 compounds, 0.49% hits;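 active means interference check ratio from 0.5 to 1.5 plus GFP to RFP signal ratio inhibition reaching or exceeding a fixed threshold, cut at about 30% in these data, passing the limit was not always enough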
# Rh123 counter: mitochondrial membrane potential, counter-screen | 5,000 compounds, 78% hits | inhibition, % at 10 µM | shares compounds with MPTP block | isolated mitochondria, Rhodamine 123 fluorescence; in the data active means inhibition above about 22%
# MPTP abs DR: dose response confirmation of mitochondrial permeability transition pore inhibitors; 780 compounds, 58% hits; shares compounds with MPTP block; isolated mitochondria swelling, absorbance; AID 651561; IC50, µM; in the data active means IC50 below about 20 µM
# MPTP counter DR: counter-screen for mitochondrial permeability transition pore inhibitors, dose response. isolated mitochondria counterscreen, fluorescence read-out. 780 compounds, 49% hits. shares compounds with MPTP block. IC50, µM; in the data active means IC50 below about 80 µM
# ADAM10 confirm: human ADAM10 inhibition, confirmation | AID 743208 | 2,100 compounds, 1% hits | shares compounds with ADAM10 inh | ADAM10 QFRET peptide cleavage, EDANS fluorescence | inhibition, % at 6.95 µM;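 active means inhibition above about 20% chosen separately for each screening run, limit read from the data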
# ADAM17 counter: ADAM17 inhibition, counter-screen for ADAM10 exosite hits | inhibition, % at 6.95 µM | shares compounds with ADAM10 inh | ADAM17 QFRET peptide cleavage, EDANS fluorescence | 2,100 compounds, 0.5% hits;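 active means mean triplicate inhibition above the solvent-only control wells' mean plus 3 SD, cut at about 12% in these data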
# ADAM10 counter: counter-screen for ADAM17 exosite inhibitors: inhibitors of human ADAM10; shares compounds with ADAM17 inh; recombinant ADAM10, EDANS/DABCYL FRET peptide cleavage, 3 h; inhibition, % at 6.95 µM; 2,900 compounds, 47% hits; AID 743256;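 active means mean inhibition over the triplicate runs exceeds the activity threshold set in the earlier primary screen, cut at about 20% in these data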
# ADAM17 confirm: confirmation of inhibitors of human ADAM17 | 2,900 compounds, 65% hits | inhibition, % at 6.95 µM | recombinant ADAM17, EDANS/DABCYL QFRET peptide cleavage | AID 743257 | shares compounds with ADAM17 inh;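 active means mean inhibition across replicates above the hit cutoff set in the primary screen, cut at about 8.5% in these data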
# A number is an active result; 0 = inactive; - = no result shown. Only some compounds are listed: those with a hit (about 4.7% of all), similar ones and a draw of the others.
SMILES,GRIN3A LBD mod,MPTP block,ADAM10 inh,ADAM17 inh,MT1-MMP act inh,SKN-1 block,Rh123 counter,ADAM10 confirm,ADAM17 counter,ADAM10 counter,ADAM17 confirm,others
O=S(=O)(NCC(Nc1ccccc1)c1ccccc1)c1ccc(Cl)cc1 (configuration not stated),17,52,0,9.0,0,0,74,-,-,36,21,
Cc1ccc(NC(=O)c2cc(S(=O)(=O)NCCc3ccccc3)ccc2F)cc1Cl,24,56,23,16,0,0,71,0,0,24,14,
CCOc1cc(C)c(-c2onc(C(F)(F)F)c2-c2csc(C)n2)c(O)c1,0,70,22,0,0,0,83,0,0,-,-,
COc1ccc(NC(=O)c2cc(S(=O)(=O)N3CCCC3)oc2C)cc1,0,0,0,0,0,0,-,-,-,-,-,
O=C(C[n+]1ccc(/C=N/O)cc1)NC(=O)Nc1ccccc1,0,0,0,0,0,0,-,-,-,-,-,
O=C(Nc1ccc(OCC(F)(F)C(F)F)c(C(F)(F)F)c1)c1ccc(Cl)cc1,31,91,25,0,0,0,84,0,0,-,-,
CCOC(=O)C1CCCN(S(=O)(=O)c2ccc3c(c2)CC(C)N3C(=O)C2CC2)C1 (configuration not stated),0,0,0,0,0,0,-,-,-,-,-,
Cc1cccc(Oc2cc(NC(=O)Cn3cnc([N+](=O)[O-])n3)cc([N+](=O)[O-])c2)c1,27,77,28,0,0,0,66,0,0,-,-,
O=C(O)c1ccc(Cn2ccc3ccccc32)o1,0,0,0,0,0,0,-,-,-,-,-,
Cc1ccc(NC(=O)c2c(C(F)(F)F)nn(C)c2SCc2cccc(C(F)(F)F)c2)cc1C,0,67.9,37.0,14.2,0,0,83.3,0,0,45.2,24.8,
O=C(NNC(=S)Nc1ccc(Cl)cc1Cl)c1ccncc1,0,63,21,0,0,0,0,0,0,-,-,MPTP abs DR=0;MPTP counter DR=42
c1ccc(CN2CCC(Nc3nc(-c4ccccc4)nc4ccccc34)CC2)cc1,0,105.5,20.9,8.9,0,0,0,0,0,21.8,14.8,
O=C(c1cccc(S(=O)(=O)N2CCOCC2)c1)N1CCCC1,0,0,0,0,0,0,-,-,-,-,-,
CCCC1(c2ccccc2)NC(=O)N(CC(=O)Nc2ccc(N3CCOCC3)cc2)C1=O (configuration not stated),0,0,0,0,0,0,-,-,-,-,-,
COc1cc2[nH]c(C(=O)NCCc3ccccc3)cc2c(OC)c1OC,0,0,0,0,0,0,-,-,-,-,-,
O=C(NCC1CC1(Cl)Cl)Nc1ccc(Cl)c(Cl)c1 (configuration not stated),0,62,0,9.5,0,56,95,-,-,32,15,
CCCN(CC(=O)Nc1cccc(Br)c1)CC(=O)Nc1ccc(F)c(F)c1F,22.4,74.2,32.1,21.5,0,0,74.7,0,0,29.0,15.5,
O=C(NC(Nc1ncc(S(=O)(=O)c2ccc([N+](=O)[O-])cc2)s1)(C(F)(F)F)C(F)(F)F)c1ccc(Cl)cc1,0,99.7,0,11.7,0,0,86.8,-,-,41.4,17.3,
O=C(Nc1cccc(Cl)c1)c1cc(S(=O)(=O)NCCc2ccc(Cl)cc2)ccc1F,32,70,29,13,0,0,71,0,0,34,17,
CN(C)S(=O)(=O)Oc1cccc(C(=O)Nc2ccc(Cl)c(Cl)c2)c1,0,96,0,9.2,0,0,91,-,-,35,20,
O=C(OCCOc1cccc(Cl)c1)c1ccc(F)c(S(=O)(=O)N2CCOCC2)c1,0,0,0,0,0,0,-,-,-,-,-,
O=C(Nc1cccc([N+](=O)[O-])c1)Nc1ccc2c(c1)OCCO2,29,62,0,8.9,0,0,91,-,-,0,0,
COc1ccc(-c2cc3c(=O)n(CC(=O)NCc4ccc(Cl)cc4)ncn3n2)cc1,0,0,0,0,0,0,-,-,-,-,-,
CC(C)CCOCC(O)CCC(=O)NNC(=S)Nc1ccccc1 (configuration not stated),0,0,0,0,0,0,-,-,-,-,-,
O=C(Nc1ccc(Cl)c(Cl)c1)c1ccc(Cn2cc(Cl)cn2)cc1,24,54,29,0,0,0,87,0,0,-,-,
SMILES,GRIN3A LBD mod,MPTP block,ADAM10 inh,ADAM17 inh,MT1-MMP act inh,SKN-1 block,Rh123 counter,ADAM10 confirm,ADAM17 counter,ADAM10 counter,ADAM17 confirm,others
CCCn1nc([N+](=O)[O-])c(C(C#N)c2nc3ccccc3o2)c(Cl)c1=O (configuration not stated),0,101,21,0,0,0,50,0,0,-,-,
CC1(C)SC(=S)N(/N=C/c2ccccc2)C1N(O)C(=O)Nc1ccc([N+](=O)[O-])cc1 (configuration not stated),14,101,22,0,0,0,98,0,0,-,-,
CN(C)C(=O)CCSc1nnc(-c2ccncc2)o1,0,0,0,0,0,0,-,-,-,-,-,
COCCCNC(=O)Cn1cc2c(n1)CCCCC2,0,0,0,0,0,0,-,-,-,-,-,
CCC(C(=O)OCC(=O)Nc1ccc(SC(F)F)cc1)c1ccccc1 (configuration not stated),12,78,29,12,0,0,88,0,0,43,23,
C=CCSc1nnc(NC(=O)C2=COCCO2)s1,0,0,0,0,0,0,-,-,-,-,-,
Cc1cccc(NC(=O)COC(=O)c2cccc3c2C(=O)c2ccccc2C3=O)c1C,0,0,0,0,0,0,-,-,-,-,-,
CC1(C)C[C@@H]2C[C@@](C)(CN2C(=O)c2cc(COc3cccc(C(F)(F)F)c3)on2)C1,0,0,0,0,0,0,-,-,-,-,-,
COc1cccc(-c2nnn(C/C(N)=N/O)n2)c1,0,0,0,0,0,0,-,-,-,-,-,
COc1ccc(CNC(=O)c2sc(=O)n(Cc3ccccc3C)c2C)cc1,-,0,0,0,0,0,-,-,-,-,-,
